Assay outcomes (PubChem BioAssay)
FAS TE block – FAS thioesterase (human) inhibition; P49327; recombinant FAS-TE, OMFH fluorogenic substrate, fluorescence endpoint; inhibition, % at 15 µM; actives 0.67% (n = 360,000);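 active means compounds whose normalised, plate-corrected inhibition of enzyme fluorescence in the single-dose primary screen is 50% or more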
GRIN3A LBD mod – modulators (binders) of human NR3A ligand-binding domain; actives 2.5% (n = 340,000); NR3A LBD differential scanning fluorimetry, Tm shift; 0% = protein alone, 100% = glycine-bound protein; Tm shift relative to glycine control, % at 25 µM;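 active means melting temperature shift of at least 10% of the positive control shift, at one fixed dose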
hiPSC survival – enhancers of human iPSC single-cell survival | hiPSC single-cell survival, ATPlite luminescence; 100% = ROCK inhibitor wells, 0% = DMSO | survival enhancement, % at 20 µM | actives 0.044% (n = 360,000) | AID 602274; in the data active means survival enhancement above about 18%;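 further: cells exposed to compounds for 16 hours before the ATP read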
H9c2 protect – myocardial damage modulation in H9c2 cells; H9c2 cardiomyocytes, H2O2 injury protection, ATPLite, 2 h; protection from H2O2 cell death, % at 20 µM; actives 0.63% (n = 360,000); AID 588492;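 active means compounds giving at least 50% protection of heart cells from peroxide-induced death in the single-dose screen, raw or plate-pattern-corrected value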
SENP1 FRET inh – inhibitors of human SENP1 SUMO protease catalytic domain; Q9P0U3; recombinant SENP1 catalytic domain, CyPet-SUMO1-YPet FRET cleavage; inhibition, % at 10 µM; actives 0.21% (n = 360,000); AID 624204;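 active means inhibition at least 30% at 10 µM, raw YFP signal under a set limit, fluorescence ratio 0.5 to 1.5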
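Test system: recombinant human SENP1 catalytic domain, His6-tagged / Medium: pH 8 Tris buffer with EDTA, NaCl, BME, BSA, NP40, catalase / Also added: SUMO1 FRET substrate flanked by Cypet and Ypet, 25 nM / Times: 50 min reaction at room temperature / Signal: FRET, CFP and YFP emission / Control set: no-enzyme low control and enzyme-plus-DMSO high control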
Arrestin-AP2 inh – human beta-arrestin and AP2 interaction inhibition; FITC-arrestin peptide / GST-AP2 beads, flow cytometry; AP2 beta2 appendage carries R879A mutation; inhibition, % at 10 µM; actives 0.31% (n = 340,000); AID 504490;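 active means inhibition above a set limit, near 3 SD of compounds lacking own fluorescence, cut at about 54% in these data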
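System: GST-AP2 R879A glutathione beads; medium: PBS, Tween 20 0.05%, BSA 0.1%; reagent: fluorescein-tagged arrestin peptide at 50 nM final; schedule: pre-incubation 12 min, peptide binding 1 h, room temperature; detection: flow cytometry, FL1 (488/535 nm); read-out: inhibition as reduced fluorescein signal on beads, percent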
Each line names hits and unclear results; the compound was inactive in the other large screens. The list is not random: actives were taken first. Their share in the collection is about 4%.

CC1(C)OC(=O)C2=C(C[C@@H](C3CCCC3)O[C@H]2c2ccc(Cl)cc2)O1	none (no result: GRIN3A LBD mod, H9c2 protect, Arrestin-AP2 inh)
O=C(Nc1cccnc1Cl)c1cccnc1Cl	hiPSC survival 23
COc1ccc(S(=O)(=O)N2CCC(C(=O)NCCC(=O)NCc3ccccn3)CC2)cc1	none (no result: GRIN3A LBD mod, Arrestin-AP2 inh)
S=C(NCc1ccccc1)Nc1ccc(Oc2ccccc2)cc1	GRIN3A LBD mod 11.5
O=C(COc1ccc([N+](=O)[O-])cc1)NNC(=O)C1COc2ccccc2O1 (configuration not stated)	none (no result: GRIN3A LBD mod, Arrestin-AP2 inh)
Cc1cc(C)c2nc(SCc3ccc([N+](=O)[O-])cc3)nc(C)c2c1	none
CCn1c(CNC(=O)c2ccc3c(c2)OCO3)nnc1SCC(=O)Nc1cc(C)ccc1OC	GRIN3A LBD mod 10
Cc1ccc(S(=O)(=O)N2[C@H](CC(=O)c3cccs3)OC[C@@H]2C(C)C)cc1	none (no result: FAS TE block, GRIN3A LBD mod, hiPSC survival, H9c2 protect, Arrestin-AP2 inh)
C[C@H](CO)N1C[C@H](C)[C@@H](CN(C)C(=O)Nc2ccc(C(F)(F)F)cc2)Oc2ccc(NC(=O)Nc3ccc(C(F)(F)F)cc3)cc2C1=O	GRIN3A LBD mod 10
Fc1ccc(-c2csc3ncnc(N4CCc5ccccc5C4)c23)cc1	GRIN3A LBD mod 10.7
CCOCCCNC(=O)/C(C#N)=C/c1ccc([N+](=O)[O-])o1	hiPSC survival 29
CCc1ccc2c(c1)/C(=N/N(C)C(=S)NC)C(=O)N2	GRIN3A LBD mod 13
CCOC(=O)[C@@H]1[C@H]2COc3ccccc3[C@H]2N2C(=O)N(c3cccc(Cl)c3)C(=O)[C@]12C	GRIN3A LBD mod 16.8
Cc1ccc(C2CC(=O)Oc3cc(C)c(Br)c(C)c32)cc1 (configuration not stated)	GRIN3A LBD mod 18
O=C(NC1CCCCC1)C(c1ccc2ncccc2c1)N(Cc1cccs1)C(=O)c1cccs1 (configuration not stated)	GRIN3A LBD mod 14, H9c2 protect 51
Cc1sc2nc3n(c(=O)c2c1C)CCCS3	GRIN3A LBD mod 18
O=C(c1cc(C2CCCCN2S(=O)(=O)c2ccc(F)cc2F)on1)N1CCOCC1 (configuration not stated)	none (no result: GRIN3A LBD mod, Arrestin-AP2 inh)
COC(=O)c1sccc1NC(=O)Nc1ccc(Cl)c(Cl)c1	none
COc1cc(NC(=S)NC(C)=O)ccc1NC(=O)C(C)C	GRIN3A LBD mod 11
C[C@@H]1CN([C@@H](C)CO)C(=O)CCCn2nncc2CO[C@@H]1CN(C)C(=O)Cc1ccccc1	none (no result: GRIN3A LBD mod, Arrestin-AP2 inh)
Clc1cccc(Nc2nc(-c3ccncc3)cs2)c1	GRIN3A LBD mod 30.6
O=C(N/N=C/c1ccc(OC(=O)c2ccccc2Cl)cc1)c1cc(O)cc(O)c1	GRIN3A LBD mod 12.6, H9c2 protect 54.2
COc1ccc(NC(=O)C2(C)CCN2Cc2ccccc2Cl)cc1OC (configuration not stated)	none (no result: GRIN3A LBD mod, Arrestin-AP2 inh)
O=C(N=Nc1c(O)[nH]c2ccccc12)c1cccc(S(=O)(=O)N2CCCCC2)c1	none
CC(=O)Nc1ccc(-c2ccnc3c2CC(C(=O)Nc2cccc(N(C)C)c2)O3)cc1 (configuration not stated)	none (no result: GRIN3A LBD mod, Arrestin-AP2 inh)
O=C(CN1C(=O)c2ccccc2C1=O)Nc1ccc2c(c1)OCO2	none
CCOc1ccc(C(=O)CC(=O)C(=O)NCCc2ccc(OC)c(OC)c2)cc1	GRIN3A LBD mod 24.5
Cc1ccc2ccc(C(Nc3ccccn3)c3ccccc3)c(O)c2n1 (configuration not stated)	H9c2 protect 87.8
Cn1nccc1-c1ccc(C(=O)NCc2ccco2)c2occc12	none (no result: GRIN3A LBD mod, Arrestin-AP2 inh)
Cc1ccc(NC(=O)CCS(=O)(=O)c2cc3[nH]c(=O)c(=O)[nH]c3cc2C)cc1	GRIN3A LBD mod 14.8
COc1ccc(CN(C(=S)Nc2ccccc2)C2CC(=O)N(c3ccc(F)cc3)C2=O)cc1 (configuration not stated)	GRIN3A LBD mod 32
CCCNC(=O)C1(C)CCCN(Cc2ccc(-c3ccccn3)cc2)C1 (configuration not stated)	none (no result: GRIN3A LBD mod, Arrestin-AP2 inh)
CCOC(=O)Nc1ccc2nc(-c3cscn3)[nH]c2c1	none (no result: GRIN3A LBD mod, Arrestin-AP2 inh)
O=C(N/N=C/c1ccc(O)c(O)c1O)/C(=C/c1ccc([N+](=O)[O-])cc1)NC(=O)c1ccccc1	H9c2 protect 60.9
Fc1ccc(NC(=S)Nc2ccc(F)c(Cl)c2)cc1Cl	GRIN3A LBD mod 12
Cc1onc(-c2ccccc2)c1C(=O)OCC(=O)Nc1ccccc1Cl	none (no result: GRIN3A LBD mod, Arrestin-AP2 inh)
O=C(NNC(=O)c1cccc2ccccc12)c1cccc(Br)c1	none
CCN(CC(=O)Nc1ccc(OC)cc1)C(=O)CCc1nc2ccccc2c(=O)[nH]1	H9c2 protect 90
COc1ccc(C(=O)C[C@@H]2OC3CCCCC3N2S(=O)(=O)c2ccc(C)cc2)cc1OC (some centres not stated)	none (no result: FAS TE block, GRIN3A LBD mod, hiPSC survival, H9c2 protect, Arrestin-AP2 inh)
Cc1nc(-c2ccccn2)sc1C(=O)Nc1ccc(Cl)c(Cl)c1	GRIN3A LBD mod 26
CSc1cccc(NC(=O)Nc2ccc(Cl)cc2)c1	GRIN3A LBD mod 29
COc1ccc(-c2sc3ccccc3c2/C=C/c2ccncc2)cc1	none
Cc1ccccc1-c1cnc(C(O)c2cccc(C)c2C)[nH]1 (configuration not stated)	none (no result: GRIN3A LBD mod, Arrestin-AP2 inh)
Cc1ccc(COc2ccc(/C=N/NC(=O)c3nnn(-c4nonc4N)c3COc3ccc(F)cc3)cc2)cc1	GRIN3A LBD mod 21
Cc1ccc(NCCC(=O)c2cccs2)cc1	GRIN3A LBD mod 13
CN(/N=C/c1ccc(O)cc1O)c1ncc(C(F)(F)F)cc1Cl	GRIN3A LBD mod 26
COc1cc(-c2coc3c(C(=O)NCc4cccc(Cl)c4)cccc23)ccc1O	none (no result: GRIN3A LBD mod, Arrestin-AP2 inh)
COc1cccc(CNC(=O)[C@@H]2CCCN2C(=O)[C@H]2CCCCN2C(=O)c2ccccc2C)c1	none (no result: GRIN3A LBD mod, H9c2 protect, Arrestin-AP2 inh)
Clc1ccc(-c2csc(Nc3cccnc3)n2)cc1	GRIN3A LBD mod 14.6
C/C(=N\NC(=O)COc1ccccc1)c1ccc(O)cc1	GRIN3A LBD mod 13.1
Fc1ccc(NC(=S)Nc2cccc(Cl)c2)cc1	GRIN3A LBD mod 13
Cc1ccc(CNC(=O)c2cccc3c2C(=O)c2ccc(N4CCOCC4)cc2S3(=O)=O)cc1	none
COc1cc(C(=O)NCc2ccc(C)cc2)ccc1OC(F)F	GRIN3A LBD mod 11.5
O=C(CCC(=O)Nc1ccc(F)cc1)N/N=C/c1ccc(O)cc1O	H9c2 protect 74.1
c1ccc(Cc2nn3c(COc4ccccc4)nnc3s2)cc1	none
CCN(CC)C(=O)Oc1cc(=O)n(C)c2ccccc12	GRIN3A LBD mod 25
O=C(CCC(=O)Nc1ccc(F)cc1)N/N=C/c1ccc(O)cc1	none
CCc1ccc(C(=O)C(C)OC(=O)Cn2[nH]c(=O)c3ccccc3c2=O)cc1 (configuration not stated)	none
Cc1ccnc(NC(c2ccsc2)c2ccc3ccc(C)nc3c2O)c1 (configuration not stated)	H9c2 protect 54
COc1cccc(Nc2ccc(N3CCCCC3)cc2)c1OC	SENP1 FRET inh 90
